As usually defined, the inhibition is the drop in the measured response relative to a control, in per cent. High values mean a strong effect, low ones a weak effect. The term IC50 denotes the point on the concentration scale where inhibition reaches its midpoint.

For data set [1], the target named is T1, CYP17 (steroid 17-alpha-hydroxylase/17,20 lyase) (Homo sapiens, UniProt P05093).
T1 sequence (P05093 whole entry): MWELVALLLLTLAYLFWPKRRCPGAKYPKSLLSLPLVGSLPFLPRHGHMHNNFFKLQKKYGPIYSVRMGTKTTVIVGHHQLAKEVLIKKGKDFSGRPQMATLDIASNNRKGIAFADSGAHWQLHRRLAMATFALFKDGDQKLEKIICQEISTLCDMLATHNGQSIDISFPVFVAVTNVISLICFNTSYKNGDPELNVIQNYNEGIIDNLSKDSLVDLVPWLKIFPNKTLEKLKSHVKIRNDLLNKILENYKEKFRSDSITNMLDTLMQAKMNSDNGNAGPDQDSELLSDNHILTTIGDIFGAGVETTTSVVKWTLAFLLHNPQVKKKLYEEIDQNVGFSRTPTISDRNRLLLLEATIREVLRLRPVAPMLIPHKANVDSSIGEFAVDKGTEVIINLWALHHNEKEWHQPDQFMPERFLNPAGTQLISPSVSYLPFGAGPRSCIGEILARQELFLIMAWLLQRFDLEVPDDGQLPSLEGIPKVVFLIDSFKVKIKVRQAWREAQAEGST
The data set is described as follows: (§1) Inhibition of human CYP17 expressed in Escherichia coli coexpressing NADPH reductase at 2 uM. The method in brief:
(§2)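 Enzyme: 50,000g sediment from homogenized, fractionally centrifuged E. coli coexpressing human CYP17 and NADPH-P450 reductase. Substrate: progesterone, 25 µM. Values are means of at least three experiments, with deviations within 5%.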

The target of data set [2] is T2, Aromatase (Homo sapiens, UniProt P11511).
T2 sequence (P11511 whole entry): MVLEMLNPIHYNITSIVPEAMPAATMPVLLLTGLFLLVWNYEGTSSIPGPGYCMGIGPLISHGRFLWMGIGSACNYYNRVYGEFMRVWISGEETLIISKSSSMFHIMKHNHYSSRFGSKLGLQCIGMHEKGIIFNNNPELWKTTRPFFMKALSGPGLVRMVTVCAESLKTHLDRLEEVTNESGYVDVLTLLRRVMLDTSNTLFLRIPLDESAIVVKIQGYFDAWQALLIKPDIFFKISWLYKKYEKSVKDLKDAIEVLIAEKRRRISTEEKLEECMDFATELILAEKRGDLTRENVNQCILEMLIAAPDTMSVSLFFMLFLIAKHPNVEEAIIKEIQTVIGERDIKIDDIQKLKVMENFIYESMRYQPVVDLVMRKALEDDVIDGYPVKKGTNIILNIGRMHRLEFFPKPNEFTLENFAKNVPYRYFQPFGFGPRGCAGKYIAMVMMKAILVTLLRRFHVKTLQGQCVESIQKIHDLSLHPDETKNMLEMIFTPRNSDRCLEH
The data set is described as follows: Inhibition of human aromatase at 36 uM. The method in brief:
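Aromatase source: microsomal fraction of fresh human term placenta. Substrate: [1β,2β-³H]testosterone, 500 nM. Read-out: tritiated water released on aromatization (³H₂O method). Values are means of at least three experiments, with deviations within 5%.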

For data set [3], the target named is T2, Aromatase. The data set is described as follows: Inhibition of human aromatase.
Data set [4] concerns the target T3, Steroid 17-alpha-hydroxylase/17,20 lyase (Homo sapiens, UniProt P05093).
T3 sequence (P05093 whole entry): T1 sequence (P05093 whole entry)
The description is as §1. The note with it: 2 µM. The method, boiled down: as §2

As to `CC(C)(C)c1ccc(CN(Cc2ccc(Cl)cc2Cl)n2cnnc2)cc1`, the inhibition at 2 µM in data set [1] amounted to 4%. The compound also displayed an inhibition at 36 µM in data set [2] of 3.3%.
Take `c1ccc(CN(Cc2cccc3ccsc23)n2ccnc2)cc1`: in data set [1], the inhibition at 2 µM was found to be 5.25%. In data set [3], this compound registered an IC50 of 9960 nM.
`Clc1ccc(CC(Cc2ccc(-c3ccccc3)cc2)n2ccnc2)s1` (stereo unspecified): in data set [1], 2 µM produced 25.7% inhibition. In addition, the IC50 in data set [3] stood at 1070 nM.
On the same counts, the results for `Clc1ccc(CN(Cc2ccccc2)n2ccnc2)s1` are 7.3% and 1060 nM.
On the same counts, the results for `Clc1ccc(CN(Cc2ccc(-c3ccccc3)cc2)n2ccnc2)s1` are 23.6% and 1040 nM.
As for `Clc1ccc(CN(CC/C=C/c2ccccc2)n2cncn2)c(Cl)c1`, the inhibition at 2 µM in data set [1] turned out to be 21.1%. Inhibition in data set [3] was half-maximal at 17100 nM (IC50).
For the compound `CC(C)(C)c1ccc(CN(CC/C=C/c2ccccc2)n2cncn2)cc1`, the inhibition at 2 µM in data set [1] amounted to 12.4%. In addition, in data set [3], it took 5060 nM to reach half-maximal inhibition (IC50).
`CC(C)(C)c1ccc(CN(Cc2cccc3ccccc23)n2ccnc2)cc1`: the inhibition at 2 µM in data set [1] came to 13%. Moreover, half-maximal inhibition in data set [3] (IC50) required 4590 nM.
On the same counts, the results for `Clc1ccc(CN(Cc2cccc3ccccc23)n2ccnc2)c(Cl)c1` are 11.3% and 4000 nM.
In the case of `CC(C)(C)c1ccc(CN(Cc2ccc(-c3ccccc3)cc2)n2cncn2)cc1`, testing at 2 µM in data set [1] gave an inhibition of 6.03%. For the same compound, the inhibition at 36 µM in data set [2] amounted to 19.8%.
`Cc1ccccc1CC(Cc1ccc(-c2ccccc2)cc1)n1ccnc1` (stereo unspecified) came in with an inhibition at 2 µM in data set [1] of 25%. In data set [3], this compound returned an IC50 of 1040 nM.
Turning to `Clc1ccccc1CC(Cc1ccc(-c2ccccc2)cc1)n1ccnc1` (stereo unspecified), in data set [1], the inhibition at 2 µM was 22.6%. Also, in data set [3], 1090 nM corresponded to half-maximal inhibition (IC50).
Take `Fc1ccccc1CC(Cc1ccc(-c2ccccc2)cc1)n1ccnc1` (stereo unspecified): the Activity result in data set [4] is listed as “Not Active”. In data set [3], this compound yielded an IC50 of 1370 nM.
For `Clc1ccc(CC(Cc2ccc(-c3ccccc3)cc2)n2ccnc2)c(Cl)c1` (stereo unspecified), in data set [1], testing at 2 µM gave an inhibition of 18.2%. The IC50 in data set [3] was 1240 nM.
Regarding `Fc1ccc(CC(Cc2ccc(-c3ccccc3)cc2)n2ccnc2)c(F)c1` (stereo unspecified), the inhibition at 2 µM in data set [1] is 17.7%. This compound returned an IC50 in data set [3] of 260 nM.
As for `C(=C\c1ccccc1)/CCN(Cc1cccc2ccccc12)n1cnnc1`, the inhibition at 2 µM in data set [1] was determined as 6.1%. In data set [2], this compound showed an inhibition at 36 µM of 14.8%.
Consider `Fc1ccccc1CN(Cc1ccc(-c2ccccc2)cc1)n1ccnc1`, for which the Activity entry in data set [4] is listed as “Not Active”. The compound further came in with an IC50 in data set [3] of 460 nM.
Consider `C(=C\c1ccccc1)/CCN(Cc1ccc(-c2ccccc2)cc1)n1cnnc1`, for which the inhibition at 2 µM in data set [1] came to 16.1%. For the same compound, 36 µM produced 5.9% inhibition in data set [2].
For `Cc1ccc(CN(Cc2ccc(-c3ccccc3)cc2)n2ccnc2)cc1`, the inhibition at 2 µM in data set [1] was determined as 29.1%. In addition, in data set [3], the IC50 stood at 2200 nM.
With `Clc1ccc(CN(Cc2cccc3ccccc23)n2cncn2)c(Cl)c1`, the Activity entry in data set [4] is “Not Active”. The compound also showed an inhibition at 36 µM in data set [2] of 24.9%.
For the compound `C(=C\c1ccccc1)/CCN(Cc1ccc(-c2ccccc2)cc1)n1cncn1`, in data set [1], the inhibition at 2 µM amounted to 12.4%. For the same compound, in data set [2], the inhibition at 36 µM is 31.4%.
In the case of `Clc1ccc(CN(Cc2ccc(-c3ccccc3)cc2)n2ccnc2)c(Cl)c1`, in data set [1], 2 µM produced 25.8% inhibition. In data set [3], this compound yielded an IC50 of 3650 nM.
The compound `CC(C)(C)c1ccc(CN(Cc2ccc(-c3ccccc3)cc2)n2cnnc2)cc1` gave an inhibition at 2 µM in data set [1] of 15.9%. This compound also yielded an inhibition at 36 µM in data set [2] of 8.8%.
For `Clc1ccc(CN(Cc2ccc(-c3ccccc3)cc2)n2cnnc2)c(Cl)c1`, in data set [1], the inhibition at 2 µM came to 13.1%.
For `COc1ccc(CC(Cc2ccc(-c3ccccc3)cc2)n2ccnc2)cc1` (stereo unspecified), at 2 µM the inhibition in data set [1] was 38.8%. In data set [3], this compound registered an IC50 of 1680 nM.
Consider `c1ccc(CN(Cc2ccc(-c3ccccc3)cc2)n2ccnc2)cc1`, for which the Activity entry in data set [4] was “Not Active”. This compound also displayed an IC50 in data set [3] of 1200 nM.
The compound `Cc1ccccc1CN(Cc1ccc(-c2ccccc2)cc1)n1ccnc1` had an inhibition at 2 µM in data set [1] of 20.6%. The same compound showed an IC50 in data set [3] of 2960 nM.
The matching figures for `C(=C\c1ccccc1)/CCN(Cc1cccc2ccccc12)n1cncn1`: 15.5% and 13000 nM.
The matching figures for `Clc1ccc(CN(Cc2ccc(-c3ccccc3)cc2)n2ccnc2)cc1`: 13.6% and 1180 nM.
On to `CC(C)(C)c1ccc(CC(Cc2ccc(-c3ccccc3)cc2)n2ccnc2)cc1` (stereo unspecified), for which the Activity result in data set [4] is given as “Not Active”. Moreover, the IC50 in data set [3] was determined as 1000 nM.
`Fc1ccc(CN(Cc2ccc(-c3ccccc3)cc2)n2ccnc2)cc1` yielded an inhibition at 2 µM in data set [1] of 13.9%. The compound further returned an IC50 in data set [3] of 190 nM.
On the same counts, the results for `COc1ccccc1CN(Cc1ccc(-c2ccccc2)cc1)n1ccnc1` are 42.9% and 1510 nM.
The matching figures for `COc1ccc(CN(Cc2ccc(-c3ccccc3)cc2)n2ccnc2)cc1`: 21.7% and 1530 nM.
The matching figures for `c1ccc(CC(Cc2ccc(-c3ccccc3)cc2)n2ccnc2)cc1` (stereo unspecified): 17.1% and 950 nM.
`CC(C)(C)c1ccc(CN(Cc2cccc3ccccc23)n2cnnc2)cc1` came in with an inhibition at 2 µM in data set [1] of 22.4%.
Consider `Clc1ccc(CN(CC/C=C/c2ccccc2)n2cnnc2)c(Cl)c1`, for which the Activity entry in data set [4] was “Not Active”. The compound further displayed an inhibition at 36 µM in data set [2] of 10.6%.
`CC(C)(C)c1ccc(CN(CC/C=C/c2ccccc2)n2cnnc2)cc1` displayed an inhibition at 2 µM in data set [1] of 19.9%. The inhibition at 36 µM in data set [2] was 38.3%.
Consider `Fc1ccc(CN(Cc2ccc(-c3ccccc3)cc2)n2ccnc2)c(F)c1`, for which the Activity result in data set [4] is “Not Active”. This compound registered an IC50 in data set [3] of 350 nM.
For `CC(C)(C)c1ccc(CN(Cc2ccc(Cl)cc2Cl)n2ccnc2)cc1`, the inhibition at 2 µM in data set [1] was found to be 43.3%. This compound also displayed an IC50 in data set [3] of 1520 nM.
Consider `CC(C)(C)c1ccc(CN(Cc2ccc(Cl)cc2Cl)n2cncn2)cc1`, for which at 2 µM the inhibition in data set [1] was 3.33%. Also, 36 µM produced 36% inhibition in data set [2].
`Clc1ccc(CN(Cc2cccc3ccsc23)n2ccnc2)c(Cl)c1` came in with an inhibition at 2 µM in data set [1] of 4.07%. Also, the IC50 in data set [3] is 2490 nM.
Regarding `CC(C)(C)c1ccc(CN(Cc2ccc(-c3ccccc3)cc2)n2ccnc2)cc1`, the Activity entry in data set [4] is given as “Not Active”. For the same compound, the IC50 in data set [3] came to 2160 nM.
As to `Clc1ccc(CN(Cc2ccc(Cl)s2)n2ccnc2)c(Cl)c1`, in data set [1], at 2 µM the inhibition was 56.2%. This compound came in with an IC50 in data set [3] of 320 nM.
On to `CC(C)(C)c1ccc(CN(Cc2cccs2)n2cncn2)cc1`, for which, in data set [4], the Activity entry was “Not Active”. Further, 9230 nM corresponded to half-maximal inhibition in data set [3] (IC50).
In data set [1], `Clc1ccc(CC(Cc2ccccc2)n2ccnc2)s1` (stereo unspecified) returned an inhibition at 2 µM of 7.97%. Further, the IC50 in data set [3] is 870 nM.
In data set [1], `Clc1ccccc1CN(Cc1ccc(-c2ccccc2)cc1)n1ccnc1` registered an inhibition at 2 µM of 29.4%. Further, 300 nM corresponded to half-maximal inhibition in data set [3] (IC50).
The matching figures for `COc1ccccc1CC(Cc1ccc(-c2ccccc2)cc1)n1ccnc1` (stereo unspecified): 30.2% and 510 nM.
In data set [1], `CC(C)(C)c1ccc(CN(Cc2cccc3ccccc23)n2cncn2)cc1` returned an inhibition at 2 µM of 3.13%. For the same compound, in data set [2], the inhibition at 36 µM was 14.6%.
`Cc1ccc(CC(Cc2ccc(-c3ccccc3)cc2)n2ccnc2)cc1` (stereo unspecified) returned an inhibition at 2 µM in data set [1] of 32.8%. Besides, the IC50 in data set [3] worked out at 1320 nM.
In turn, `Clc1ccc(CN(Cc2cccc3ccccc23)n2cnnc2)c(Cl)c1` gave an inhibition at 2 µM in data set [1] of 4.43%. 36 µM produced 8.8% inhibition in data set [2].
`CC(C)(C)c1ccc(CN(Cc2cccs2)n2cnnc2)cc1`: the Activity entry in data set [4] is “Not Active”. Besides, the inhibition at 36 µM in data set [2] was determined as 30.7%.
Turning to `Fc1ccc(CC(Cc2ccc(-c3ccccc3)cc2)n2ccnc2)cc1` (stereo unspecified), the inhibition at 2 µM in data set [1] was found to be 15.8%. This compound also showed an IC50 in data set [3] of 110 nM.
The matching figures for `CC(C)(C)c1ccc(CN(Cc2cccs2)n2ccnc2)cc1`: 10.7% and 580 nM.
`Clc1ccc(CN(Cc2ccc(-c3ccccc3)cc2)n2cncn2)c(Cl)c1` had an inhibition at 2 µM in data set [1] of 9.2%. This compound also showed an inhibition at 36 µM in data set [2] of 27.6%.

The values above are taken from ChEMBL document CHEMBL1144209, “CYP19 (aromatase): exploring the scaffold flexibility for novel selective inhibitors” (Bioorg Med Chem, 2008).
